# ChEMBL document CHEMBL3259783, “Inhibitory effects of novel synthetic methimazole derivatives on mushroom tyrosinase and melanogenesis” (Bioorg Med Chem, 2014)
# Calls of active or inactive are those of the source. The calls are words filed in the database; no cut-off is given here.
# Legend:
# [1] = (§1) Antimelanogenic activity in mouse B16/F10 cells assessed as inhibition of alpha-MSH-induced melanin formation at 1 mM after 24 hrs by ELISA relative to control; format: functional; details: B16-F10, 24 h
# Summary of the method: (§2)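 B16/F10 cells seeded 1 × 10^5 per well, grown 48 h at 37 °C, 5% CO2; stimulated with 100 nM α-MSH for 24 h, then exposed to 1 mM test agent (kojic acid reference) for 24 h. After PBS washes, pellets dissolved in 1 N NaOH/10% DMSO, 1 h at 80 °C; A405 read. Content = sample/control × 100%; triplicate, mean ± SD.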
# Tyrosinase [2] = target: T1, Tyrosinase (Agaricus bisporus, UniProt O42713); test: Mixed-type inhibition of mushroom tyrosinase-mediated L-tyrosine oxidation assessed as enzyme-inhibitor complex after 10 mins by Lineweaver-Burk plot analysis
# T1 sequence (O42713 whole entry): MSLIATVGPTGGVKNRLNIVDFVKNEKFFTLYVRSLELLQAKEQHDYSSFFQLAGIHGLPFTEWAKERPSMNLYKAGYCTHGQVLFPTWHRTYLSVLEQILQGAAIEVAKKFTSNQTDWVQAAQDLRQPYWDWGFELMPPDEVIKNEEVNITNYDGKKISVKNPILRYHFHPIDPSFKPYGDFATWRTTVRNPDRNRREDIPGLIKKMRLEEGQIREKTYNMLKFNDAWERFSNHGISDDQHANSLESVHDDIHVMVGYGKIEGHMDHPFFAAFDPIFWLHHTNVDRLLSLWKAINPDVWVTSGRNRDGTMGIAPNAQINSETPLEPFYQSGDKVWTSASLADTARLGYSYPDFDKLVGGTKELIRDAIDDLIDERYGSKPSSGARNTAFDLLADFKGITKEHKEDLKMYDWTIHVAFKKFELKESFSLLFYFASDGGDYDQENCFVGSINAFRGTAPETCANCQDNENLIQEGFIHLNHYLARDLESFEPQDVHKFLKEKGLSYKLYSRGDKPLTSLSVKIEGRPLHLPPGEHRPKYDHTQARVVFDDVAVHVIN
# [3] = Cytotoxicity against mouse B16/F10 cells at 2 mM after 24 hrs by MTT assay; format: cell-based; details: b16-f10, 24 h, 2000 µM
# Summary of the method: (§3)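 B16/F10 cells in DMEM with 10% FBS, penicillin, streptomycin and amphotericin at 37 °C, 5% CO2. Seeded 3 × 10^4 per well, adhered 24 h, exposed to 1 or 2 mM compound in fresh DMEM for 24 h. MTT (0.5 mg/mL in PBS) added for 40 min at 37 °C; formazan dissolved in DMSO, A570 read. Viability as % of untreated control; triplicate.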
# Tyrosinase [4] = target: T1, Tyrosinase; test: (§4) Inhibition of mushroom tyrosinase-mediated L-tyrosine hydroxylation after 30 mins by ELISA
# Summary of the method: (§5)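 Mushroom tyrosinase with L-tyrosine substrate; dipotassium hydrogen phosphate buffer as vehicle control. Mixture held 25 °C for 30 min, dopachrome read at 475 nm. Inhibition % = (1 − ABSsample/ABScontrol) × 100. IC50 from regression of the dose–response curve; triplicate, mean ± SD of 3 independent runs.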
# [5] = Cytotoxicity against mouse B16/F10 cells at 1 mM after 24 hrs by MTT assay; format: cell-based; details: b16-f10, 24 h, 1000 µM; summary of the method: as §3
# [6] = target: T2, Tyrosinase (Agaricus bisporus) (UniProt O42713); test: Noncompetitive inhibition of mushroom tyrosinase-mediated L-tyrosine oxidation assessed as enzyme-substrate-inhibitor complex after 10 mins by Lineweaver-Burk plot analysis
# T2 sequence (whole entry): T1 sequence (O42713 whole entry)
# Tyrosinase [7] = target: T1, Tyrosinase; test: Noncompetitive inhibition of mushroom tyrosinase-mediated L-tyrosine oxidation assessed as enzyme-inhibitor complex after 10 mins by Lineweaver-Burk plot analysis
# [8] = target: T2, Tyrosinase (Agaricus bisporus); test: as §4; summary of the method: as §5
# [9] = target: T2, Tyrosinase (Agaricus bisporus); test: Mixed-type inhibition of mushroom tyrosinase-mediated L-tyrosine oxidation assessed as enzyme-substrate-inhibitor complex after 10 mins by Lineweaver-Burk plot analysis
# B16-F10 = test: as §1; format: functional; summary of the method: as §2
SMILES,inhibition at 1000 µM [1] [%],IC50 (Tyrosinase [4]) [mM],inhibition [8],other results
O=c1cc(CO)occ1O [KOJIC ACID],56.9,–,–,–
Cn1cc[nH]c1=S [METHIMAZOLE],–,1.43,–,Ki (Tyrosinase [2]): 0.47 mM; Activity [3]: Toxic
Cn1ccn(C(=O)OC(C)(C)C)c1=S,49.3,1.45,Dose-dependent effect,Activity [5]: Non-toxic; Activity [3]: Non-toxic; Kis [6]: 1.75 mM; Ki (Tyrosinase [7]): 1.75 mM
Cn1ccnc1S [METHIMAZOLE],88.7,–,Dose-dependent effect,Kis [9]: 1.91 mM
Sc1ncc[nH]1,–,4.11,Dose-dependent effect,Ki (Tyrosinase [2]): 0.57 mM; Activity [5]: Toxic; Kis [9]: 2.8 mM; inhibition (B16-F10): Active
COC(=O)C(Cn1ccn(C)c1=S)NC(=O)OC(C)(C)C (stereo not drawn),–,–,inactive,–
COC(=O)C(N)Cn1ccn(C)c1=S (stereo not drawn),–,–,inactive,–
Cn1ccn(CC(N)C(=O)O)c1=S (stereo not drawn),–,–,inactive,–
